Screening data: PubChem BioAssay, The Scripps Research Institute Molecular Screening Center
Compounds with a hit are over-represented: about 1.3% of the library has one in this group of screens.
HTRA1 inh – blocks human HTRA1 serine peptidase; 340,000 tested, 0.5% active; inhibition, % at 5.96 µM; AID 504803; Q92743; recombinant HTRA1, FP-rhodamine activity-based probe, fluorescence polarization; in the data active = inhibition above about 36%;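 also: 0% = enzyme with DMSO and 100% = wells lacking enzyme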
DDE Tn7 FP inh – disrupts Tn7 cyclic peptide binding to fibrin D-Dimer-E complex; inhibition, % at 8.3 µM; P02675; 370,000 tested, 0.13% active; FP displacement of FITC-Tn7 peptide from fibrin DD(E); 0% = median of compound wells per plate;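 active = inhibition above the mean of compounds falling within the control limits plus 3 SD of them, cut at about 14% in these data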;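 also: 0% = plate median of compound wells and 100% = 10 µM Aha-Tn7 peptide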
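Test system – human fibrin DD(E) · Times – 10 min preincubation, 3 h with tracer, room temperature · Detection – fluorescence polarization of the labelled Tn7 tracer · Measure – percent inhibition normalized to high-control wells · Benchmarks – high control wells with 10 µM unlabelled Aha-Tn7 peptide (full inhibition) · Repeats – singlicate testing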
ABHD4 inh – inhibitors of mouse ABHD4; 370,000 tested, 0.54% active; Q8VD66; inhibition, % at 8.92 µM; purified mABHD4, FP-Rh probe fluorescence polarization;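 active = inhibition exceeding the mean over every tested compound plus 3 SD, cut at about 30% in these data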;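 also: 0% = plate median of compound wells and 100% = S159A mutant with DMSO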
Target sequence (Q8VD66 whole entry, looked up): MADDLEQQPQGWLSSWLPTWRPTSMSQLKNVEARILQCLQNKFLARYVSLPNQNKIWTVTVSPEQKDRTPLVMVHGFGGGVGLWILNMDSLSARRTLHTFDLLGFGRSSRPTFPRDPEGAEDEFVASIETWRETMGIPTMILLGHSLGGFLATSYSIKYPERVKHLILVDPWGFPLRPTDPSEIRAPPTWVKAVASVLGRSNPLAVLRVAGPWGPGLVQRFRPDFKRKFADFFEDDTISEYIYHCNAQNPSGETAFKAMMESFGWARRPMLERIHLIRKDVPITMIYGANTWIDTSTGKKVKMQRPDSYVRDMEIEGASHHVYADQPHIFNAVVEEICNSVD
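System: mouse ABHD4 enzyme, wild type / Medium: HEPES pH 7.0, NaCl, Pluronic buffer / Reagent: FP-Rh activity-based fluorescent probe / Control set: S159A mutant high control, sample median low control / Detection: fluorescence polarization with parallel and perpendicular emission, 525/598 nm / Schedule: 45 min + 60 min at 25 °C / Compound dosing: 8.92 µM, single dose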
TCR-CD3 inh – human TCR-CD3 binding inhibition; TAMRA-labeled TCR probe fluorescence, biochemical; 360,000 tested, 0.37% active; AID 651800; inhibition, % at 9.4 µM;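 also: recombinant mutant TCR 2C K166C tagged with TAMRA read by polarization; 0% = receptor in buffer alone and 100% = receptor with positive control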
Tn6 DDE FP – disrupts Tn6 cyclic peptide binding to fibrin D-Dimer-E complex | 370,000 tested, 0.21% active | P02675 | AID 720509 | Fibrin DD(E) TRITC-Tn6 fluorescence polarization displacement | inhibition, % at 8.3 µM;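 active = inhibition above a per-campaign cutoff: mean of compounds within control limits plus 3 SD, cut at about 15% in these data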;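 also: 0% = median of all compound wells on the plate and 100% = blocking peptide control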
BSA probe FL – BSA probe counter-screen for TCR-CD3 inhibitors | 1,200 tested, 10% active | shares compounds with TCR-CD3 inh | TAMRA-labeled BSA probe fluorescence counterscreen | AID 652035 | inhibition, % at 9.4 µM; in the data active = inhibition above about 23%;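 also: 0% = buffer low control and 100% = reference high control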
TCR-CD3 conf – TCR-CD3 interaction inhibition, confirmation | shares compounds with TCR-CD3 inh | TAMRA-labeled TCR probe fluorescence binding assay | inhibition, % at 9.4 µM | 1,200 tested, 48% active | AID 652036
* = called active by the depositor; . = no result shown. Rule as the data show it, unless noted: active = inhibition above about 19%; inactive = the rest.

SMILES	HTRA1 inh	DDE Tn7 FP inh	ABHD4 inh	TCR-CD3 inh	Tn6 DDE FP	BSA probe FL	TCR-CD3 conf
Cc1ccc2cc(CN(C(=O)c3cccs3)c3ccccc3)c(=O)[nH]c2c1	-4	4	3	5	3	.	.
NC(=O)c1nsc(C(=O)N(CC(=O)NCc2ccccc2)c2ccc(F)cc2)c1N	-3	6	1	36*	1	3	5
COc1ccc(/C(C)=N/NC(=O)c2cccc(S(=O)(=O)N3CCCC3)c2)c(O)c1	16	2	16	34*	2	-17	20*
CCOC(=O)N1CCN(C(=O)CSc2ccc(C(=O)OC)cc2[N+](=O)[O-])CC1	-2	-6	6	1	-7	.	.
CC(C)(C)C(=O)Nc1ccccc1C(=O)Nc1ccccn1	1	-1	5	-5	2	.	.
Cc1cccc(NC(=O)CSc2nccn2Cc2ccco2)c1C	4	-2	-2	2	6	.	.
Cc1ccc(C(=O)NCCCC(=O)O)o1	0	8	-9	41*	-1	1	1
CCOc1ccc(-n2c(O)c(/C=N/NC(=O)C3COc4ccccc4O3)c3ccccc3c2=O)cc1 (stereo unspecified)	14	2	20	20*	-6	0	36*
Cc1c(OC(C(=O)O)c2ccccc2)ccc2c1oc(=O)c1ccccc12 (stereo unspecified)	-8	-2	-2	19*	-13	2	0
C[C@@H]1CN(C(=O)OC(C)(C)C)CCN1c1ccc(N2CC[C@H](O)C2)c(C#N)c1	.	-9	4	-4	4	.	.
CC(C)CN(C(=O)COC(=O)/C=C/c1ccccc1)C1CCS(=O)(=O)C1 (stereo unspecified)	8	3	4	-1	0	.	.
O=C(OC(C(=O)NCc1ccco1)c1ccc(Cl)cc1)c1cccs1 (stereo unspecified)	-17	7	-4	8	5	.	.
C[C@H](O)[C@@H]1C(=O)N2CCc3c([nH]c4cccc(-c5ccccc5)c34)[C@@H]2C[C@@H]1N(C)C(=O)OCc1ccccc1	.	-7	-4	21*	6	3	6
Cn1cnc(S(=O)(=O)Nc2cc(C(F)(F)F)ccc2N2CCOCC2)c1	3	1	0	2	1	.	.
O=C(Nc1ccc(Cl)c(Cl)c1)c1cccc(S(=O)(=O)NCc2cccnc2)c1	-117	-11	-58	33*	-12	2	10
Cc1cc(/C=N/n2c(COc3ccccc3C)nc3ccccc3c2=O)c(O)c([N+](=O)[O-])c1	32	4	3	21*	-1	14	53*
CN1CCN(c2nnc(-c3ccc(F)cc3)c3ccccc23)CC1	-3	-3	-3	4	5	.	.
O=C1CCCC2=C1C(c1ccc(Br)cc1)c1c([nH]c(=S)[nH]c1=O)N2 (stereo unspecified)	-4	-4	1	0	-13	.	.
N#CC1=C(N)C(C#N)(C#N)C(c2ccc[nH]2)C2CCCC=C12 (stereo unspecified)	13	7	29	21*	11	-7	0
CCNC(=S)NNC(=O)c1cccn(Cc2ccc(Cl)cc2Cl)c1=O	8	-5	8	20*	-1	2	17
CC(C)NC(=O)CSc1c2c(nc3ccccc13)CCCC2	2	0	6	-5	2	.	.
O=C1NC[C@H](Cc2ccc(O)cc2)N(C[C@H]2CCCN2C[C@H](Cc2ccc(O)cc2)N2C[C@H](Cc3ccc(O)cc3)N(CCc3ccccc3)C(=O)C2=O)C1=O	.	-2	18	-7	4	.	.
CCCn1c(=O)c(C(=O)Nc2ncccc2O)c(O)c2ccccc21	6	-12	3	22*	-5	-9	21*
O=C1/C(=C/c2ccccc2)CCc2ccc(Cl)nc21	-1	2	-7	-6	-2	.	.
COc1ccc(/C=C2\SC(=S)N(C(Cc3ccccc3)C(=O)O)C2=O)cc1 (stereo unspecified)	-40	-4	-11	1	3	.	.
SMILES	HTRA1 inh	DDE Tn7 FP inh	ABHD4 inh	TCR-CD3 inh	Tn6 DDE FP	BSA probe FL	TCR-CD3 conf
O=C(O)CC(C(=O)O)N1C(=O)/C(=C/c2ccc(-c3nc4ccccc4s3)o2)SC1=S (stereo unspecified)	15	-2	38*	22*	-12	-15	26*
O=C(NNC(=O)c1ccccc1OCc1ccccc1)c1ccccc1O	29	4	8	33*	4	-17	19*
COc1cc2cc3c(N)c(C(=O)Nc4sc(C)c(C)c4C#N)sc3nc2cc1OC	12	-3	-10	24*	3	-14	3
Cc1cccc(-c2noc(CCCC(=O)N3CCOCC3)n2)c1	4	1	-1	37*	0	5	3
CCCC(=O)N1CCCC1(C)C(=O)Nc1cccc(OC(C)C)c1 (stereo unspecified)	.	-6	-1	-5	2	.	.
CCOc1ccc(NC(=O)[C@@H](NC(=O)c2ccccc2Br)C(C)C)cc1	0	5	-1	-6	-2	.	.
Cn1nnnc1SCC1=C(C(=O)O)N2C(=O)C(NC(=O)Cn3nc(C(F)F)cc3C3CC3)C2SC1 (stereo unspecified)	11	1	7	0	-2	.	.
CC(C)c1cc(C(=O)O)c2ccccc2n1	8	-10	7	34*	3	8	6
O=C(O)C1CCCC2CN3CCc4c([nH]c5ccccc45)C3C(O)C21 (stereo unspecified)	12	1	22	27*	9	3	3
CCn1c(CSc2nc3ccccc3[nH]2)nc2cc(C(=O)O)ccc21	26	0	19	34*	7	57*	42*
N[C@@H](Cc1ccc(O)c(O)c1)C(=O)O	18	-1	29	75*	-6	-11	32*
CC1OC(OCC2OC(Oc3c(-c4ccc(O)cc4)oc4cc(O)cc(O)c4c3=O)C(O)C(O)C2O)C(O)C(O)C1O (stereo unspecified)	5	-1	7	21*	-2	-1	13
CC(C)(C)c1ccc(-c2nnc(SC3CCOC3=O)n2Cc2ccccc2)cc1 (stereo unspecified)	-8	0	-4	4	-3	.	.
O=c1oc2cc(O)ccc2cc1S(=O)(=O)c1ccccc1	-4	-4	-7	-12	0	.	.
COCCCNC(=O)CC(C)c1ccccc1 (stereo unspecified)	-4	-12	2	110*	9	3	6
COc1cccc(C(=O)Nc2cc3c(cc2N2CCCC2)n(C)c(=O)n3C)c1	7	-6	8	-1	-3	.	.
O=C(CSCc1ccc(Br)cc1)NC1CC1	3	-4	1	-4	0	.	.
Oc1ccc(Cl)cc1CNCc1ccc(Cl)nc1	1	0	-3	2	3	.	.
Cc1ccc(S(=O)(=O)NCCC(=O)NNC(=O)COc2ccc(Br)cc2)cc1C	-5	6	3	5	9	.	.
